Screens (PubChem BioAssay)
TAAR1 antag – antagonists of human TAAR1; CHO RD-HGA16 TAAR1, Fluo-8 calcium fluorescence, antagonist; Q96RJ0; 360,000 compounds, 1.5% hits; inhibition, % at 3 µM;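 active means inhibition above a per-plate cutoff, the mean inhibition of test compounds on that plate plus 3 SD, cut at about 49% in these data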
Target sequence (Q96RJ0 whole entry, looked up): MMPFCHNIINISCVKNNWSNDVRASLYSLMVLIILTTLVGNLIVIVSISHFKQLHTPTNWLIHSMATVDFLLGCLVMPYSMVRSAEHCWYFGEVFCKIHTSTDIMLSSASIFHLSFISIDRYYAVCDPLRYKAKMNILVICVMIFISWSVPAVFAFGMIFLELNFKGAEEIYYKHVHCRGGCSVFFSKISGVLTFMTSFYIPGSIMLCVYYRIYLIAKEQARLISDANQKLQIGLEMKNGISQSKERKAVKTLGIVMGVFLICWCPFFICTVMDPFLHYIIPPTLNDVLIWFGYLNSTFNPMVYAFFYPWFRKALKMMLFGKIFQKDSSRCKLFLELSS
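Assay system: CHO-derived RD-HGA16 cells stably expressing human TAAR1 plus Gα16. Timing: 140 s kinetic read after compound, 140 s after agonist. Technique: kinetic Fluo-8 calcium fluorescence measurement. Measure: % inhibition of agonist calcium response.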
TAAR1 ag – agonists of human TAAR1 | 360,000 compounds, 0.99% hits | activation, % at 3 µM | CHO RD-HGA16 TAAR1, Fluo-8 calcium fluorescence; vehicle wells 0%, saturating PEA agonist 100% | Q96RJ0 | AID 624467;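 active means activation above the mean activation of all test compounds in the run plus 3 SD, cut at about 38% in these data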
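Test system: RD-HGA16 (CHO) cells co-expressing Gα16 and hTAAR1 | Doses: Single dose, 3 µM | Schedule: 17-24 h seeding, 75 min 37 °C dye, 30 min RT | Evaluation: % activation from peak over basal fluorescence ratio, DMSO-to-PEA scaled | Technique: Kinetic Fluo-8 calcium fluorescence | Benchmarks: Low control DMSO, high control PEA (EC100)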
OXTR agonist – agonists of human oxytocin receptor; P30559; CHO-OTR cells, Fluo-8 calcium fluorescence; normalized: DMSO 0%, oxytocin 100%; activation, % at 3 µM; 320,000 compounds, 0.32% hits;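 active means activation above the mean of all tested compounds plus 3 SD, cutoff set per screening run, cut at about 20% in these data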;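 further: peak over basal fluorescence ratio from a 100 s FLIPR kinetic read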
Target sequence (P30559 whole entry, looked up): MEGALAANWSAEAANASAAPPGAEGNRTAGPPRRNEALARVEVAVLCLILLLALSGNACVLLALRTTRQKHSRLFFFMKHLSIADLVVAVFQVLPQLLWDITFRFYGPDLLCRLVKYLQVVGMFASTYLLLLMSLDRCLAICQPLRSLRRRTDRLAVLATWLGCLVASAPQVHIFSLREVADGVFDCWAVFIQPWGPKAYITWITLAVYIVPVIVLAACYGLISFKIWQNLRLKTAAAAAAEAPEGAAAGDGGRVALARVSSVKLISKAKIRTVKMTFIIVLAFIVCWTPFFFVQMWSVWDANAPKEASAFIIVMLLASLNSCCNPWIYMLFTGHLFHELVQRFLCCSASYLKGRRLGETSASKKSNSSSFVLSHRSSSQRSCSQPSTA
OXTR potentiate – potentiators of human oxytocin receptor; CHO-OTR cells, Fluo-8 calcium fluorescence, potentiator mode; 0% = oxytocin EC15, 100% = EC100; AID 2445; 320,000 compounds, 0.061% hits; activation, % at 3 µM;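 active means activation above that plate's cutoff, the mean activation of tested compounds plus 3 SD, cut at about 6.6% in these data, passing the limit was not always enough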
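Assay system: CHO cell line stably expressing human OTR. Reagent: EC15 oxytocin agonist. Dosing: single dose, 3.0 µM nominal final compound concentration. Timing: compound 6 min at room temperature before oxytocin, 100 s read. Signal: kinetic Fluo-8 calcium fluorescence. Controls: oxytocin EC15 low and EC100 high.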
V1aR counter – counter-screen for oxytocin receptor agonists: human V1a receptor agonists. 320,000 compounds, 0.25% hits. AID 2797. P37288. CHO-V1R cells, Fluo-8 calcium fluorescence, agonist mode; 0% DMSO, 100% 3 nM vasopressin. activation, % at 3 µM;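 active means activation above the mean activation of all tested compounds plus 3 SD, per screening run, cut at about 20% in these data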;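 further: signal is peak over basal fluorescence ratio across a 100 second FLIPR read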
TAAR1 nonsel count – nonselective antagonist in TAAR1 antagonist counter-screen; shares compounds with TAAR1 antag; counterscreen cell line, calcium fluorescence, antagonist mode; 2,400 compounds, 77% hits; inhibition, % at 3 µM; in the data active means inhibition above about 22%;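 further: CHO-Ga16 host cells stimulated with ATP at an EC80 level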
TAAR1 antag conf – confirmation of human TAAR1 antagonists | shares compounds with TAAR1 antag | TAAR1-expressing cells, fluorescence antagonist read-out | inhibition, % at 3 µM | 2,400 compounds, 40% hits | AID 651785; in the data active means inhibition above about 49%;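 further: CHO-Ga16 host cells challenged with agonist PEA near its EC80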
Ga16 nonsel ag – nonselective Ga16 agonism, counter-screen. shares compounds with TAAR1 antag. 2,400 compounds, 18% hits. Ga16-expressing cells, calcium fluorescence, agonist counterscreen. activation, % at 3 µM; in the data active means activation above about 12%
TAAR1 ag count – activates human TAAR1 in antagonist counter-screen; shares compounds with TAAR1 antag; hTAAR1 cell line, fluorescence activation, agonist mode; activation, % at 3 µM; 2,400 compounds, 2% hits; AID 651955; in the data active means activation above about 37%;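 further: CHO cells stably expressing TAAR1 with calcium dye readout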
A number is an active result; – = inactive; · = no result given. Rows were chosen to be rich in hits. Some 2.3% of all compounds tested hit in one or more screens of this group.

SMILES | TAAR1 antag | TAAR1 ag | OXTR agonist | OXTR potentiate | V1aR counter | TAAR1 nonsel count | TAAR1 antag conf | Ga16 nonsel ag | TAAR1 ag count
COc1cccc(NC(=O)CCSc2ccc3ccccc3n2)c1 | 76.4 | – | – | – | – | – | – | – | –
CCN(CC)S(=O)(=O)c1ccc(F)c(C(=O)OC2CC(C)OC2=O)c1 (stereo not given) | – | – | – | – | – | · | · | · | ·
CCn1c(/C=C/N(C(C)=O)c2ccccc2)[n+](CC)c2ccc(Cl)cc21 | – | – | – | – | – | · | · | · | ·
NC(=O)COc1cccc(/C=N/NC(=O)c2ccc(-n3cccc3)cc2)c1 | 84 | – | – | – | – | – | 55 | – | –
COC(=O)[C@H](CCSC)NC(=O)NCc1cccs1 | 107 | – | – | – | – | – | – | – | –
COc1ccccc1C(=O)NC(=O)COC(=O)c1nc2nc(C)cc(C)n2n1 | – | – | – | – | – | · | · | · | ·
O=C(CCc1c[nH]c2ccccc12)Nc1ccc(Nc2cccnc2)c(Br)c1 | 71 | – | · | · | · | 31 | – | – | –
CN(Cc1ccccc1)S(=O)(=O)c1ccc(NS(=O)(=O)Cc2ccccc2)cc1 | 55 | – | – | – | – | 35 | 52 | – | –
CC(C)(C)NC(=O)COC(=O)c1c2c(nc3ccccc13)CCC2 | 60 | – | – | – | – | 27 | – | – | –
O=C(Cc1c[nH]c2ccccc12)Nc1ccc(Nc2cccnc2)c(-c2cccc(Cl)c2)c1 | 72 | – | · | · | · | 29 | – | – | –
CCOc1cc(NC(=S)NCc2ccco2)c(OCC)cc1NC(=O)CC | – | – | – | – | – | · | · | · | ·
O=C1c2ccccc2C(=O)N1CCOc1ccccc1Br | – | – | – | – | – | · | · | · | ·
CCOC(=O)Cn1c(=O)oc2cc(S(=O)(=O)Nc3cccc(C)c3)ccc21 | – | – | – | – | – | · | · | · | ·
C[C@H]1CN(C(=O)OC(C)(C)C)CCN1c1ccc(N2CCS(=O)(=O)CC2)c(C#N)c1 | 66.6 | – | · | · | · | 46.8 | 59.9 | 16.2 | –
COc1ccccc1N1CCN(C(=O)CCc2nnc3ccc(N4CCC(C)CC4)nn23)CC1 | 53 | – | – | – | – | 22 | – | – | –
COc1ccc(Cl)c(-c2cc(C(=O)NCc3ccc(C(F)(F)F)cc3)[nH]n2)c1 | 62.8 | – | · | · | · | 31.9 | – | 18.7 | –
COC(=O)c1cccc2c([N+](=O)[O-])c(NC(C)=O)cc(C(=O)OC)c12 | – | – | · | · | · | · | · | · | ·
CCn1c(SCC(=O)Nc2ccccc2N2CCCCC2)nc2c1c(=O)n(C)c(=O)n2C | 54.7 | – | – | – | – | 26.6 | – | – | –
C[C@H](CO)N1C[C@H](C)[C@@H](CN(C)CC2CC2)Oc2c(NC(=O)C3CC3)cccc2C1=O | – | – | · | · | · | · | · | · | ·
O=C(Nc1ccc(CSc2ccccc2)cc1)c1ccccc1 | – | – | – | – | – | · | · | · | ·
O=c1c2ccccc2nc(SCc2cn3ccsc3n2)n1-c1ccccc1 | – | – | – | – | – | · | · | · | ·
CC(C)Nc1nnc(SCC(=O)Nc2ccc3c(c2)C(=O)c2ccccc2C3=O)s1 | 68 | – | – | – | – | 47 | 59 | 15 | –
CCN(CC)S(=O)(=O)c1ccc(/C(O)=C(\C#N)c2nc3ccccc3n2C)cc1 | 63.4 | – | – | – | – | 35.1 | 48.8 | 12.6 | –
CC1CCC(NC(=O)COC(=O)c2n[nH]c(=O)c3ccccc23)CC1 (stereo not given) | – | – | – | – | – | · | · | · | ·
Cn1c(/C(C#N)=C(\O)c2ccc([N+](=O)[O-])cc2)nc2ccccc21 | – | – | – | – | – | · | · | · | ·
SMILES | TAAR1 antag | TAAR1 ag | OXTR agonist | OXTR potentiate | V1aR counter | TAAR1 nonsel count | TAAR1 antag conf | Ga16 nonsel ag | TAAR1 ag count
CCCCNC(=O)C[C@@H]1C[C@@]2(C(=O)OCC)CCCC=C2N(CCc2ccc(OC)c(OC)c2)C1=O | – | – | · | · | · | · | · | · | ·
C#CCN(C[C@H]1[C@H](OC(=O)NCc2ccc(OC)c(OC)c2)[C@H](OC(=O)NCc2ccc(OC)c(OC)c2)C[C@@H](C(=O)OC)[C@H]1C(=O)OC)S(=O)(=O)c1ccc(C)cc1 | 58 | – | · | · | · | 27 | – | – | –
OC(CNCCc1ccccc1)COc1ccc(OCC(O)CNCCc2ccccc2)cc1 (stereo not given) | – | – | – | – | – | · | · | · | ·
C[C@H](CO)N1C[C@H](C)[C@@H](CN(C)C(=O)Nc2ccc3c(c2)OCO3)Oc2c(NC(=O)Nc3ccccc3)cccc2C1=O | 58 | – | – | – | – | 26 | – | – | –
CCCCS(=O)(=O)N1CCCc2nc(-c3ccc(OC)cc3)ccc21 | 49.4 | – | · | · | · | 32.0 | – | – | –
CCn1ncc(C2=NOC(C(=O)NCC(C)C)C2)c1C (stereo not given) | – | – | – | – | – | · | · | · | ·
CCc1ccc(N2CC(C(=O)OCC(=O)Nc3cc(C)on3)CC2=O)cc1 (stereo not given) | – | – | – | – | – | · | · | · | ·
O=C(CN1c2ccccc2Sc2ccccc21)NNC(=O)Nc1cccc(Cl)c1 | 58.4 | – | – | – | – | – | – | – | –
Cc1cc(NC(=O)OC(C)(C)C)c(-n2nnnc2C(C(=O)c2ccc3c(c2)OCO3)N2CCN(c3ccccn3)CC2)cc1C (stereo not given) | – | – | · | · | · | · | · | · | ·
COc1ccc(-n2c(=S)[nH]c3cc(C(=O)Nc4ccc(F)cc4)ccc3c2=O)c(OC)c1 | – | – | – | – | – | · | · | · | ·
CCN(CC)c1ccc(/C=C(/C#N)C(=O)NC(C)C)o1 | – | – | – | – | – | · | · | · | ·
Cc1cnc(NC(=O)c2cccs2)s1 | – | – | – | – | – | · | · | · | ·
Cc1ccc(C)c(N2CCN(C(=O)CCc3nc(-c4ccccc4Br)no3)CC2)c1 | 67.2 | – | · | · | · | 32.0 | – | – | –
CCOc1cc(/C=C/C(=O)NCCc2ccc(S(N)(=O)=O)cc2)ccc1OCC(C)C | 76.4 | – | – | – | – | 24.8 | – | – | –
O=C(CC(C(=O)c1ccccc1)c1ccccc1)c1ccccc1 (stereo not given) | 67 | – | · | · | · | 23 | – | – | –
NS(=O)(=O)c1ccc(CNC(=O)c2cc(-c3ccccc3)nc3ccccc23)cc1 | 65 | – | – | – | – | 32 | – | – | –
COc1ccc(NC(=O)N(C)C[C@@H]2Oc3cc(Br)ccc3S(=O)(=O)N([C@H](C)CO)C[C@H]2C)cc1 | – | – | · | · | · | · | · | · | ·
Cn1cncc1C#Cc1c(-c2ccc(S(C)(=O)=O)cc2)sc2ccccc12 | 61 | – | – | – | – | 32 | – | – | –
CC(C)COc1cccc(C(=O)N(CC(=O)Nc2ccccc2C(F)(F)F)Cc2ccco2)c1 | 61 | – | – | – | – | – | – | – | –
O=C(CN1CCN(Cc2ccc3c(c2)OCO3)CC1)Nc1ccc2c(c1)OCO2 | – | – | – | – | – | · | · | · | ·
